HIV Env fusion – blocks HIV Env-driven cell-cell fusion; inhibition, % at 12.3 µM; AID 651610; hit rate 1.1% among 360,000; HeLa-JRFL Env/CEM21 cell fusion, luciferase;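 active = mean replicate inhibition score of at least 50 and every replicate individually at or above 50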;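 also: 0% = plate neutral controls and 100% = maraviroc near 300 nM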
V-ATPase pHluor – alters yeast V-ATPase proton transport. AID 504577. hit rate 0.37% among 350,000. S. cerevisiae, pHLuorin cytosolic pH fluorescence. response, % at 10 µM; in the data active = response mostly above about 7.3%, no sharp cut-off; inactive = mostly below about 5.4%; also: actives read high
GAA850 FXN act – activators of GAA850 frataxin (FXN) promoter. HEK293 lucGAA850 FXN promoter luciferase reporter, 24 h; percent of 10 µM SAHA response. activation, % at 6 µM. hit rate 0.56% among 360,000;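 active = activation above the average of all compounds screened plus 3 SD, cutoff fixed separately per campaign, cut at about 7.5% in these data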;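 also: 0% = DMSO wells and 100% = 10 µM SAHA wells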
GalR3 antag – antagonists of human GalR3 | O60755 | HEK293 GalR3-CNG cAMP membrane potential fluorescence; galR3 body fused to GalR1 C-terminus | inhibition, % at 3 µM | hit rate 0.44% among 360,000;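 active = inhibition above the screen-wide average plus 3 SD, cut at about 13% in these data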;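 also: forskolin and galanin both at EC90 stimulate the cells; cAMP rise reported by CNG channel membrane potential dye signal; 0% = forskolin plus galanin with DMSO and 100% = forskolin alone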
Target sequence (O60755 1-299 limits assumed): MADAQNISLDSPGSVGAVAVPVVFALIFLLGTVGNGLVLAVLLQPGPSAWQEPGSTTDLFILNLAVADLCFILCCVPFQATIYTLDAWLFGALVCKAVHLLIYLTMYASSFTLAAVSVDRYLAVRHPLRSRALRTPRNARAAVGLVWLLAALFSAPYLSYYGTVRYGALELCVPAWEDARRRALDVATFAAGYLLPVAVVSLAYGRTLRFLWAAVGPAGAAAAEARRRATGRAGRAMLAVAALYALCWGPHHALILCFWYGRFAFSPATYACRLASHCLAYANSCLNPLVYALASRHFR
NR2E3 ag-1 – agonists of human nuclear receptor NR2E3. Q9Y5X4. GST-NR2E3/biotin-RetCOR TR-FRET, 1536-well. inhibition of corepressor binding, % at 4.78 µM. hit rate 0.12% among 320,000. AID 2300;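 active = percent inhibition above the cutoff of mean plus 3 SD of all tested compounds, set per screening campaign, cut at about 20% in these data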;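 also: 0% = DMSO wells and 100% = biotin wells as full block of FRET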
Target sequence (Q9Y5X4 whole entry, looked up): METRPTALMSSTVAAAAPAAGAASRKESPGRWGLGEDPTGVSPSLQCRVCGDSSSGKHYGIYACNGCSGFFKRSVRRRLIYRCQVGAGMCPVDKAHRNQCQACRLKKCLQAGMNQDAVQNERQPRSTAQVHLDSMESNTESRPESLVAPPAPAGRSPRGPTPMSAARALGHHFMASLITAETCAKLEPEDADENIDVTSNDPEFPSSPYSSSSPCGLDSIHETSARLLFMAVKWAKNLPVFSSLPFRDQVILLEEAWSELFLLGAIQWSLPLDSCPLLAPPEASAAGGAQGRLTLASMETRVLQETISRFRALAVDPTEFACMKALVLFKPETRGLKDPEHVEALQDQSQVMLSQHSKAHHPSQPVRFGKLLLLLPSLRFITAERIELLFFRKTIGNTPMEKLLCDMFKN
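Material: NR2E3–RetCOR corepressor complex | Quantity: 1.35 nM GST-tagged NR2E3 final | Schedule: 5 h at 4 °C | Replication: Singlicate compound wells | Reagent: RetCOR corepressor, biotinylated, 7 nM | Controls: Biotin wells as high control, 0.6% DMSO wells as low control | Signal: TR-FRET, Eu(K)-anti-GST donor, streptavidin-D2 acceptor, ex 340, em 617/671 nm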
NR2E3 ag-2 – agonists of human NR2E3 nuclear receptor. Q9Y5X4. CHO-S Gal4-NCOR/VP16-NR2E3 two-hybrid, luciferase. inhibition of corepressor binding, % at 3.98 µM. hit rate 0.35% among 360,000;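 active = inhibition above the mean of all tested compounds plus 3 SD, cut at about 70% in these data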;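 also: 0% = DMSO with NR2E3 transfected cells and 100% = cells lacking NR2E3 construct; higher means lower luciferase signal from less NR2E3 corepressor binding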
An asterisk follows results filed as active; . = not tested or not shown; ! = not active in a repeat; [ ] = dose if it differs, or a comment. In the library only some 2.2% were active in any assay of this set; here they are far more common.

SMILES | HIV Env fusion | V-ATPase pHluor | GAA850 FXN act | GalR3 antag | NR2E3 ag-1 | NR2E3 ag-2
CCCOc1ccccc1NC(=O)c1c(-c2ccccc2)noc1C | 65* | -1 | -2 | 0 | 4 | -11
C[C@H]1CN([C@@H](C)CO)C(=O)c2cc(N(C)C)ccc2O[C@@H]1CN(C)S(C)(=O)=O | 10[16.7 µM] | . | . | . | . | .
Cc1noc(C)c1NC(=O)N(C)C[C@H]1Oc2ccc(NC(=O)Nc3cccc4ccccc34)cc2CC(=O)N([C@@H](C)CO)C[C@@H]1C | -14[16.7 µM] | . | . | . | . | .
C[C@H](CO)N1C[C@H](C)[C@H](CN(C)S(=O)(=O)c2cccs2)Oc2ccc(NC(=O)Nc3cccc4ccccc34)cc2CC1=O | 75*[16.7 µM] | . | . | . | . | .
COc1cccc(C(=O)Nc2nnc(-c3ccc(OC)cc3OC)s2)c1 | -14 | -2 | 0 | -10 | 1 | -7
O=C(CSc1ccc2nnc(-c3ccc(Cl)cc3)n2n1)N1CCCC1 | -8 | 14* | 2 | 3 | -1 | -9
O=C(Nc1cccc(Cl)c1)Nc1cccc(Cl)c1 | 52* | -7 | -3 | -1 | -5 | -4
COc1ccc2c3c([nH]c2c1)[C@@H](CO)N(C(=O)NC(C)C)CC31CCN(C(=O)NC(C)C)CC1 | -1[16.7 µM] | . | . | . | . | .
COc1ccc(S(=O)(=O)N[C@@H]2C=C[C@H](CC(=O)N3CCc4ccccc4C3)O[C@H]2CO)cc1 | -4[16.7 µM] | . | . | . | . | .
CC(C)C[C@@H](CN(C)N=O)N(C[C@H](Cc1ccccc1)N(CCc1ccccc1)N=O)N=O | 94* | 1 | 1 | -10 | 1 | 8
Cc1cc(NC(=O)c2ccc(Cl)cc2)no1 | -64 | 2 | 3 | -2 | 4 | -111
COc1ccc(NC(=O)Nc2ccc3c(c2)C(=O)N([C@@H](C)CO)C[C@@H](C)[C@H](CN(C)C(=O)Nc2c(C)noc2C)OCCCC[C@@H](C)O3)cc1 | -13[16.7 µM] | . | . | . | . | .
Cc1[nH]n(-c2ccccc2)c(=O)c1C=Nc1cccc2cccnc12 | 57* | 0 | -3 | -7 | -5 | 6
N#Cc1sc2nccc(Nc3ccccc3)c2c1N | 62* | -2 | -6 | -1 | -2 | -40
COC(=O)CS(=O)(=O)c1nnc([C@H](Cc2ccccc2)NC(=O)OC(C)(C)C)o1 | . | 0 | 15* | -2 | 3 | -6
NCCNC(=O)Cc1cccc(NC(=O)Cc2ccc(Nc3ncnc4c3ncn4[C@@H]3O[C@H](CO)[C@@H](O)[C@H]3O)cc2)c1 | 3 | -2 | 10* | . | 2 | -9
CN1CCc2ccccc2Cc2[nH]c3ccccc3c2CC1 | 71* | -3 | 1 | . | 1 | -3
O=C(Nc1ccc(-c2nc3ccccc3[nH]2)cc1)c1ccco1 | . | 2 | 8.6* | . | 4 | -96
CCOc1ccc(NC(=O)NCCCn2c(C)nc3cc(C)c(C)cc32)cc1 | 7 | -6 | 0 | -5 | 1 | 31
CCN1C(=O)[C@H]2[C@@H](c3ccc(C)cc3)N3C(=O)N(c4ccc(OC)cc4)C(=O)[C@@]3(Cc3ccccc3)[C@H]2C1=O | -14 | -4 | -4 | -8 | 0 | -3
C[C@@H]1CN([C@H](C)CO)C(=O)c2cc(NS(=O)(=O)c3ccc(Cl)cc3)ccc2O[C@@H](C)CCCCO[C@@H]1CN(C)Cc1ccccc1 | 65*[16.7 µM] | . | . | . | . | .
COC(=O)C1(C(=O)OC)C[C@H](c2ccc(OC)cc2)N(Cc2ccccc2OC)[C@@H]1c1ccccc1 | 85* | . | . | -3 | . | .
Cc1cc(C)n(-c2nc3ccccc3nc2N2CCN(S(=O)(=O)c3ccc(F)c(C)c3)CC2)n1 | . | -4 | -2 | 6 | 4 | -10
Cc1ccc(-c2ccc3c(c2)O[C@@H](CN(C)Cc2cccnc2)[C@H](C)CN([C@H](C)CO)S3(=O)=O)cc1 | 75*[16.7 µM] | . | . | . | . | .
CCOc1cc(S(=O)(=O)NCc2cccs2)ccc1Cl | . | 0 | 1 | -3 | -3 | -5
SMILES | HIV Env fusion | V-ATPase pHluor | GAA850 FXN act | GalR3 antag | NR2E3 ag-1 | NR2E3 ag-2
Cc1ccc(NN2C(=O)C=CC2=O)cc1 | 14 | 2 | -1 | 1 | 1 | -32
COc1ccc(CN(C)C[C@@H]2OCCCC[C@H](C)Oc3ccc(NS(=O)(=O)c4cccs4)cc3C(=O)N([C@@H](C)CO)C[C@@H]2C)cc1 | -5[16.7 µM] | . | . | . | . | .
COc1ccc(CN(C)C[C@H]2Oc3ccc(NC(=O)Cn4cnnn4)cc3C(=O)N([C@@H](C)CO)C[C@H]2C)cc1 | 11[16.7 µM] | . | . | . | . | .
Cc1ccccc1S(=O)(=O)NCC[C@H]1CC[C@H](NC(=O)C2CC2)[C@H](CO)O1 | 3[16.7 µM] | . | . | . | . | .
Nc1ccn([C@@H]2O[C@H](C(=O)NCc3ccc4c(c3)OCO4)[C@@H](O)[C@H]2O)c(=O)n1 | 77* | . | . | -5 | . | -12
COc1cc(CNS(=O)(=O)c2ccc3c(c2)CC(C)N3C(=O)C2CCC2)cc(OC)c1OC (stereo not drawn) | 57* | 4 | 1 | -2 | -2 | 43
O=C(c1cc(COc2ccc3ncccc3c2)on1)N1CCCC(O)C1 (stereo not drawn) | 23 | -3 | -2 | -7 | 2 | 5
C[C@@H]1CCCCO[C@H](CN(C)C(=O)Nc2ccc(C(F)(F)F)cc2)[C@@H](C)CN([C@H](C)CO)C(=O)c2cc(NC(=O)Nc3ccc(F)cc3)ccc2O1 | -2[16.7 µM] | . | . | . | . | .
Cc1cc(C2=NNC(=NC3CCCCC3)SC2)c(C)n1-c1c(C)n(C)n(-c2ccccc2)c1=O | -25 | 0 | 1 | 3 | 2 | -48
COc1ccc(C(=O)C2CCN(C(=O)c3ccc(C)cc3)CC2)cc1 | 86* | 11 | 0 | -5 | 1 | 10
O=C(CSc1ccccc1C(=O)NCc1ccccc1)NC12CC3CC(CC(C3)C1)C2 | 76* | 1 | 4 | 3 | -3 | -28
CCNC(=O)C[C@H]1CC[C@@H]2[C@H](COC[C@@H](O)CN2C(=O)C2CCOCC2)O1 | 4[16.7 µM] | . | . | . | . | .
COc1cccc(NC(=O)N(C)C[C@H]2OCc3ccccc3-c3c(n(C)c4ccccc34)C(=O)N([C@H](C)CO)C[C@H]2C)c1 | -62 | . | . | -6 | . | .
CCC(C)Sc1cc(-c2nc3ccccn3c2NC2CCCCC2)ccc1OC (stereo not drawn) | 59*! | 0 | 0 | -9 | 1 | 5
Cc1ccc(S(=O)(=O)c2nc(-c3ccccc3Cl)oc2N(C)C)cc1 | 56* | 3 | -1 | -2 | 0 | 13
